Assay results published in paper PMC7540589 (Chemmedchem, 2020).

Test: Thermal and radiochemical stability during 68Ga-radiolabeling
Type: physicochemical
Details: elevated temperature of 99 °C
Procedure, shortened: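 Precursor (20 nmol in water) was added to 376.6–461.0 MBq ⁶⁸Ga³⁺ from ⁶⁸Ge/⁶⁸Ga generator fractioned elution with 0.1 M HCl. The mixture was titrated to pH 3.5–4.0 with 1.25 M sodium acetate and heated at 99 °C for 10 min. Reaction mixtures were analysed by analytical radio-HPLC.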

- thermal stability of precursor: stable
Substance: Ac[D‐Cys^29,Lys(DOTA)^31,Cys^34]NPY29‐36 [Compound 4]
